# Assay results: ChEMBL document CHEMBL4316640, “Taichunins A-D, Norditerpenes from Aspergillus taichungensis (IBT 19404)” (J Nat Prod, 2019)
# The source made the active and inactive calls. The calls are words filed in the database; no cut-off is given here.
# Key:
# [1] = tested on: HeLa; experiment: Cytotoxicity in human HeLa cells at 50 uM incubated for 3 days by MTT assay; format: functional, cell-based
# How it was run: (§1)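 HeLa cells; daunorubicin run alongside as the positive control.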
# [2] = target: Ubiquitin carboxyl-terminal hydrolase 7 (Homo sapiens) (UniProt Q93009); experiment: Inhibition of USP7 (unknown origin)
# [3] = target: T1, Ubiquitin-like modifier-activating enzyme 1 (Homo sapiens) (UniProt P22314); experiment: Inhibition of Ubiquitin/Ubiquitin-activating enzyme E1 (unknown origin)
# T1 sequence (whole entry): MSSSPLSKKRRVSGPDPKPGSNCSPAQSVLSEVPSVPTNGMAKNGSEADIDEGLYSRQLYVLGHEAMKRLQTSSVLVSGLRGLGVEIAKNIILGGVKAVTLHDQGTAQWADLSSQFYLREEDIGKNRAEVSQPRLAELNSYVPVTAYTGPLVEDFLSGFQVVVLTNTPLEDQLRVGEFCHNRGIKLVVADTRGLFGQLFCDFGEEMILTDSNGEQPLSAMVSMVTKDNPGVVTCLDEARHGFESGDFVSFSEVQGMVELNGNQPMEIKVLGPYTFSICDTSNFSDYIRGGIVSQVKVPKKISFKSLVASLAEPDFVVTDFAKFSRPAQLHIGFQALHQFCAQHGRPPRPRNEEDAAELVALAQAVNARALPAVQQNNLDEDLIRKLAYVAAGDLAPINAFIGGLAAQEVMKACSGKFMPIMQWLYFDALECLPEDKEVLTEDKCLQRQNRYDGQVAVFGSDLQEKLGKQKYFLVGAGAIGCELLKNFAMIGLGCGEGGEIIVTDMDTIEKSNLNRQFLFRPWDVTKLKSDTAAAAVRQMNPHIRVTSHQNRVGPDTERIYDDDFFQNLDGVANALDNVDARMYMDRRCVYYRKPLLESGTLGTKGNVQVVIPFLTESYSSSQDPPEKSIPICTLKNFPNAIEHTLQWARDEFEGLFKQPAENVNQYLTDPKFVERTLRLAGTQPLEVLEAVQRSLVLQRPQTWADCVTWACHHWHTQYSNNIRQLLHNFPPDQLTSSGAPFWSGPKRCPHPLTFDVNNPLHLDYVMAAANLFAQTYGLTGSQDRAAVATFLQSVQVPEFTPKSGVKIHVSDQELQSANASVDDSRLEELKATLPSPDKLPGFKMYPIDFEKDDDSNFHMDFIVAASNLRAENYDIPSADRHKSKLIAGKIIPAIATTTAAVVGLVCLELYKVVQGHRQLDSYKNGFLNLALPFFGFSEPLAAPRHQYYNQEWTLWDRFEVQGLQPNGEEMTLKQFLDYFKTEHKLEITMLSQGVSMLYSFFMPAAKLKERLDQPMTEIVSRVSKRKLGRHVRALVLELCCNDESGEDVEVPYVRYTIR
# [4] = target: Tumour suppressor p53/oncoprotein Mdm2 (Homo sapiens) (UniProt P04637+Q00987); experiment: Inhibition of p53/Mdm2 interaction (unknown origin); format: protein assay
# [5] = tested on: Osteoclast; experiment: Inhibition of RANKL-induced formation of multinuclear osteoclasts (unknown origin); format: functional, cell-based
# [6] = tested on: Macrophage; experiment: Inhibition of cholesterol ester accumulation in macrophages (unknown origin); format: functional, cell-based
# [7] = target: Ubiquitin-conjugating enzyme E2 N/Ubiquitin-conjugating enzyme E2 variant 1 (Homo sapiens) (UniProt Q13404+P61088); experiment: Inhibition of Ubc13/Uev1A interaction (unknown origin); format: protein assay
# [8] = tested on: Proteasome; experiment: Inhibition of proteasome (unknown origin); format: subcellular; details: Homo sapiens
# [9] = tested on: HeLa; experiment: Cytotoxicity in human HeLa cells incubated for 3 days by MTT assay; format: functional, cell-based; details: 72 h; how it was run: as §1
# Sequence of Tumour suppressor p53/oncoprotein Mdm2 (Homo sapiens) (P04637 whole entry, looked up): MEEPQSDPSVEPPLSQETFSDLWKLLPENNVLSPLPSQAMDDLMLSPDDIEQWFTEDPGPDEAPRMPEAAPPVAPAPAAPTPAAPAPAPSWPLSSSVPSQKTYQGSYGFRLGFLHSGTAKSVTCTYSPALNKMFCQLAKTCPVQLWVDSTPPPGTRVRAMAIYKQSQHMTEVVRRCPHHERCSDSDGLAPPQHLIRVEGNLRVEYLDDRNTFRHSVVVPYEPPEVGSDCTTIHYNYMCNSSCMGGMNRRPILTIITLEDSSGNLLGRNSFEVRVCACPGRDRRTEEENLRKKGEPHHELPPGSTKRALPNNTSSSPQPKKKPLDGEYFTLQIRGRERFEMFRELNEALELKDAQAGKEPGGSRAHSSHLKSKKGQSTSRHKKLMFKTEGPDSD
# Sequence of Tumour suppressor p53/oncoprotein Mdm2 (Homo sapiens) (Q00987 whole entry, looked up): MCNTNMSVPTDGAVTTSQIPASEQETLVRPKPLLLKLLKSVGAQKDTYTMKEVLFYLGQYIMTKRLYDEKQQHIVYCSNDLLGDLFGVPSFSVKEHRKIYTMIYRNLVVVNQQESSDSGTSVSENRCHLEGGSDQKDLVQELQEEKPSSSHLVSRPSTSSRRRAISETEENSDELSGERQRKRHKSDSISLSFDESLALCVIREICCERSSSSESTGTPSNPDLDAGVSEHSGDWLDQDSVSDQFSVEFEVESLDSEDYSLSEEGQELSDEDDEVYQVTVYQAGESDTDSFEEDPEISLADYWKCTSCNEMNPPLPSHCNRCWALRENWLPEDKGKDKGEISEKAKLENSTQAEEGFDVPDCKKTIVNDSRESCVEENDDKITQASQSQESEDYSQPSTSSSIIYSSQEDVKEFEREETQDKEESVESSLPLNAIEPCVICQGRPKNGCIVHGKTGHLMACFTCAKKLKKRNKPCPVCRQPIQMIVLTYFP
# Sequence of Ubiquitin carboxyl-terminal hydrolase 7 (Homo sapiens) (Q93009 whole entry, looked up): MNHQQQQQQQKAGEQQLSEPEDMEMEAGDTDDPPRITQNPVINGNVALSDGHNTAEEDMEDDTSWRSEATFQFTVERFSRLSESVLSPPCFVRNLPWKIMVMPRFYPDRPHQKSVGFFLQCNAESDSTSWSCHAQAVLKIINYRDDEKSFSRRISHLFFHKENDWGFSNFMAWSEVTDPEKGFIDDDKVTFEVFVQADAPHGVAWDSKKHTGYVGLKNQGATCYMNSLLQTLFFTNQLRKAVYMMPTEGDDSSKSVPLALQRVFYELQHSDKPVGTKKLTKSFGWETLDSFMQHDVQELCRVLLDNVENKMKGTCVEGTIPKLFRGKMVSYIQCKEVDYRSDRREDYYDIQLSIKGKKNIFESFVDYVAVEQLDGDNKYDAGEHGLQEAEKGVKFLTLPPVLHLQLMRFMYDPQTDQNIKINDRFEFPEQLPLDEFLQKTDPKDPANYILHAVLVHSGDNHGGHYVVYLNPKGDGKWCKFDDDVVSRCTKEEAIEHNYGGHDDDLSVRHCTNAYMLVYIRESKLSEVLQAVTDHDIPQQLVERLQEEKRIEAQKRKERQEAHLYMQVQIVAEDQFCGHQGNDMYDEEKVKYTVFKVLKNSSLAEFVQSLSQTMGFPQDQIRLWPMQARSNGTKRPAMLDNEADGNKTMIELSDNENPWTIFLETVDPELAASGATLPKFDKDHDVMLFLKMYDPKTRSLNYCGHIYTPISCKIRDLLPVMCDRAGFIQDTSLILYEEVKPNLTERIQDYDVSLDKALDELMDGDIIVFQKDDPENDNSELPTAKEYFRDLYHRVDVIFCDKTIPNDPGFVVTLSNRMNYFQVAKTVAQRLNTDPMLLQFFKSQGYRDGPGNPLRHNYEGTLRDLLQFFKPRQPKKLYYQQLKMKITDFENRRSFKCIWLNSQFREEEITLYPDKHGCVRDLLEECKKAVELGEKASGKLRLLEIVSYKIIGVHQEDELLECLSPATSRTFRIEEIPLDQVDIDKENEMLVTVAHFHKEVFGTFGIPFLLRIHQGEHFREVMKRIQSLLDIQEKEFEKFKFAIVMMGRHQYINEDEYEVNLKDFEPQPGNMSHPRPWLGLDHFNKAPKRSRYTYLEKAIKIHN
SMILES,inhibition [2],inhibition [3],inhibition [4],inhibition [7],inhibition [8],Activity [1],inhibition [5],inhibition [6],IC50 [9]
C=C[C@@]1(C)CCC2=C(C(=O)O[C@]23CCCC(C)(C)[C@@H]3C(=O)O[C@@H]2O[C@H](CO)[C@@H](O)[C@H](O)[C@H]2O)[C@@H]1O,inactive,inactive,inactive,inactive,inactive,inactive,inactive,inactive,
C=C[C@]1(C)C=C2[C@@H](O)[C@@]3(O)OC(=O)[C@@]4(CCCC(C)(C)[C@H]34)[C@@]2(O)CC1,inactive,inactive,inactive,inactive,inactive,inactive,inactive,inactive,

# Continued, in another order:
inhibition [2],inhibition [3],inhibition [4],inhibition [7],inhibition [8],SMILES,Activity [1],inhibition [5],inhibition [6],IC50 [9]
inactive,inactive,inactive,inactive,inactive,C=C[C@@]1(C)CCC2=C(C(=O)O[C@]23CCCC(C)(C)[C@@H]3C(=O)O)[C@@H]1O,inactive,inactive,inactive,
inactive,inactive,inactive,inactive,inactive,C=C[C@]1(C)C=C2C(=O)O[C@@]34CCCC(C)(C)[C@@H]3C(=O)O[C@@]24CC1,,inactive,inactive,4.5 µM
inactive,inactive,inactive,inactive,inactive,C=C[C@]1(C)CC2=C(O)C(=O)C3=C(CCCC3(C)C)C2=CC1=O,inactive,inactive,inactive,
